# Activity calls are given as the source filed them. The calls are words filed in the database; no cut-off is given here.
# Columns and labels:
# [1] = Cytotoxicity against human HepG2 cells assessed as reduction in cell proliferation measured after 72 hrs by crystal violet staining based analysis; type: toxicity
# [2] = biological target: Trypanothione reductase (Leishmania infantum) (UniProt A4HSF7); experiment: Mixed non-competitive inhibition of Leishmania infantum TryR using TS2 as substrate assessed as increase in apparent inhibition constant of high affinity EI complex by plot analysis
# Method in brief: (§1)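 Final assay: 40 mM HEPES pH 7.5, 1 mM EDTA, 300 µM NADPH, 60 µM NADP+, 150 µM DTNB, 3.1–100 µM TS2, 1.04% DMSO, 0.5 nM LiTryR, with serially diluted inhibitor. Enzyme was added last by automated dispenser to avoid preincubation. Progress curves were read at 412 nm at 26 °C; initial and steady-state velocities were fitted to kinetic models. Three independent experiments.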
# [3] = biological target: Trypanothione reductase (Leishmania infantum) (UniProt A4HSF7); experiment: Mixed non-competitive inhibition of Leishmania infantum TryR using TS2 as substrate assessed as increase in apparent inhibition constant of initial EI complex by plot analysis; method in brief: as §1
# [4] = biological target: Trypanothione reductase (Trypanosoma congolense, UniProt P13110); experiment: Inhibition of HIS-tagged recombinant Trypanosoma congolense TryR oxidoreductase activity expressed in Escherichia coli in the presence of NADPH by spectrophotometry based DTNB-coupled assay
# Method in brief: (§2)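 HIS-tagged TryR from each species was expressed in E. coli. Activity was read by DTNB-coupled assay at 26 °C in 40 mM HEPES pH 7.5, 1 mM EDTA, 30 µM NADP+, 25 µM DTNB, 150 µM NADPH, 1.75% DMSO. Conditions were 50 µM TS2 and 0.5 nM enzyme; reaction started with NADPH + TS2. TNB absorbance at 412 nm. Three independent experiments.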
# [5] = Cytotoxicity against human HepG2 cells assessed as reduction in cell proliferation treated for 24 hrs by crystal violet staining based analysis; type: toxicity
# [6] = Thermodynamic aqueous solubility of compound at 25 degreeC measured after 24 hrs by HPLC analysis; type: physicochemical; details: buffer, read-out: Therm_solubility
# Method in brief: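 Excess compound was suspended in water (pH 5.5), sonicated 10 min, equilibrated overnight at room temperature, and centrifuged. Supernatant was diluted and quantified by HPLC (UV 254 nm) against a five-point standard curve (10–500 µM).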
# [7] = biological target: T1, Trypanothione reductase (Leishmania infantum, UniProt A4HSF7); experiment: Inhibition of HIS-tagged recombinant Leishmania infantum TryR oxidoreductase activity expressed in Escherichia coli in the presence of NADPH by spectrophotometry based DTNB-coupled assay
# Method in brief: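 HIS-tagged LiTryR was used in a DTNB-coupled assay at 26 °C. Buffer: 40 mM HEPES pH 7.5, 1 mM EDTA, 30 µM NADP+, 25 µM DTNB, 150 µM NADPH, 1.75% DMSO. Standard runs used 1 µM TS2 and 7 nM enzyme; cross-species runs used 50 µM TS2 and 0.5 nM enzyme. Started with NADPH + TS2; TNB read at 412 nm. Compounds were screened at 75 µM first. Three independent experiments.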
# [8] = test system: Leishmania infantum; experiment: Antileishmanial activity against Leishmania infantum MCAN/ES/89/IPZ229/1/89 axenic amastigotes assessed as reduction in parasite viability treated for 24 hrs by PI staining based flow cytometry; type: functional, organism-based; details: MCAN/ES/89/IPZ229/1/89, 24 h
# Method in brief: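 Axenic amastigotes were seeded from log-phase cultures at 10^5 parasites/mL in M199-based medium at pH 5.4. They were derived from promastigotes by 3 days at 37 °C. Compounds at 2.3–75 µM for 24 h at 37 °C. Viability read by propidium iodide flow cytometry. EC50 ± SE from three independent experiments, each in triplicate.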
# [9] = Selectivity index, ratio of CC50 for human HepG2 cells to EC50 for Leishmania infantum MCAN/ES/89/IPZ229/1/89 axenic amastigotes; type: toxicity; details: read-out: Ratio CC50/EC50
# [10] = test system: Leishmania infantum; experiment: Antileishmanial activity against Leishmania infantum promastigotes assessed as reduction in non-protein thiol content at 75 uM incubated for 1 hrs by CMF diacetate probe based flow cytometry relative to control; type: functional; design: scale not given: the % may be the effect or the level left
# Method in brief: (§3)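 Promastigotes grown in RPMI-1640 with 10% FCS and 25 mM HEPES pH 7.2 at 26 °C. Treatments were 75 µM for 1 h, 5 mM BSO for 72 h, or both combined; vehicle served as control. Some parasites were also H2O2-treated. Non-protein thiols read by flow cytometry as CMF diacetate green fluorescence in PI-excluding live parasites. Means of nine independent experiments with 99.0% confidence intervals.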
# [11] = biological target: Trypanothione reductase (Leishmania infantum) (UniProt A4HSF7); experiment: Time-dependent inhibition of Leishmania infantum TryR using TS2 as substrate assessed as decrease in initial velocity rate at fixed TS2 concentration; method in brief: as §1
# [12] = biological target: Trypanothione reductase (Trypanosoma cruzi, UniProt P28593); experiment: Inhibition of HIS-tagged recombinant Trypanosoma cruzi TryR oxidoreductase activity expressed in Escherichia coli in the presence of NADPH by spectrophotometry based DTNB-coupled assay; method in brief: as §2
# [13] = biological target: Trypanothione reductase (Trypanosoma brucei brucei, UniProt P39051); experiment: Inhibition of HIS-tagged recombinant Trypanosoma brucei TryR oxidoreductase activity expressed in Escherichia coli in the presence of NADPH by spectrophotometry based DTNB-coupled assay; method in brief: as §2
# [14] = biological target: T1, Trypanothione reductase; experiment: Mixed non-competitive inhibition of Leishmania infantum TryR using TS2 as substrate assessed as inhibition constant of first equilibrium by plot analysis; method in brief: as §1
# [15] = test system: Leishmania infantum; experiment: Antileishmanial activity against H2O2-induced Leishmania infantum promastigotes assessed as reduction in non-protein thiol content at 75 uM treated for 1 hr in presence of BSO by CMF diacetate probe based flow cytometry relative to control; type: functional; design: scale not given: the % may be the effect or the level left; method in brief: as §3
# [16] = Selectivity index, ratio of CC50 for human HepG2 cells to EC50 for GFP-expressing Leishmania infantum intracellular amastigotes infected in human THP-1 derived macrophage cells; type: toxicity, cell-based; details: read-out: Ratio CC50/EC50
# [17] = biological target: T1, Trypanothione reductase; experiment: Mixed non-competitive inhibition of Leishmania infantum TryR using TS2 as substrate assessed as inhibition constant of two-step induced-fit mechanism by plot analysis; method in brief: as §1
# [18] = biological target: Trypanothione reductase (Leishmania infantum) (UniProt A4HSF7); experiment: Time-dependent inhibition of Leishmania infantum TryR using TS2 as substrate assessed as decrease in final steady-state velocity at fixed TS2 concentration; method in brief: as §1
# [19] = biological target: T1, Trypanothione reductase; experiment: Disruption of HIS-FLAG-tagged recombinant Leishmania infantum TryR dimerization expressed in Escherichia coli Rossetta BL21 (DE3) cells incubated for 16 hrs by ELISA analysis
# Method in brief: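 400 nM HIS-FLAG-tagged LiTryR (co-purified with HIS-tagged LiTryR as heterodimer) incubated with compound (3.1–75 μM) in 50 mM Tris pH 8.0, 300 mM NaCl, 16 h, 37 °C with vigorous shaking; centrifuged, supernatant captured on α-FLAG plates, detected with HRP-α-HIS antibody and o-phenylenediamine, A490. Signal normalized to DMSO; IC50 by nonlinear regression; triplicate, three independent experiments.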
# [20] = test system: Leishmania infantum; experiment: Antileishmanial activity against GFP-expressing Leishmania infantum intracellular amastigotes infected in human THP-1 derived macrophage cells assessed as reduction in parasite viability measured for 72 hrs by resazurin/alamar blue fluorometric assay; type: functional, organism-based
# Method in brief: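 Human THP-1-derived macrophages infected with GFP-expressing L. infantum amastigotes; compounds at 2.3–75 µM, infected cells monitored for 72 h. EC50 ± SE from three independent experiments.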
# [21] = test system: Leishmania infantum; experiment: Antileishmanial activity against Leishmania infantum promastigotes assessed as reduction in total thiol content at 75 uM treated for 1 hr by CMF diacetate probe based flow cytometry relative to control; type: functional; design: scale not given: the % may be the effect or the level left; method in brief: as §3
# Trypanothione reductase (Leishmania infantum), sequence (A4HSF7 as listed by the source): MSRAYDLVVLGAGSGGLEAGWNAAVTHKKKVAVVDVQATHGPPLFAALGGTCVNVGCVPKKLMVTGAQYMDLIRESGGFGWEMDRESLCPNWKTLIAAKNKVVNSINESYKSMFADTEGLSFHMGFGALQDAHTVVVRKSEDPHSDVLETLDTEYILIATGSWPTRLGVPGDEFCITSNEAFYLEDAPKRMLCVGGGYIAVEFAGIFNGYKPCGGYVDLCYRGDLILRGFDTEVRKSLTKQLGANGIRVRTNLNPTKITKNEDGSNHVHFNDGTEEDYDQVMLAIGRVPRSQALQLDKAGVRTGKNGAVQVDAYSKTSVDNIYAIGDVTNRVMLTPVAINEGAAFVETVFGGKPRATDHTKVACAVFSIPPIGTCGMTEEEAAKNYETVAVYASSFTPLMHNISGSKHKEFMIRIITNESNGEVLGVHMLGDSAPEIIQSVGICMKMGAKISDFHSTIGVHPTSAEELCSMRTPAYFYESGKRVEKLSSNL
# T1 sequence (A4HSF7 whole entry): as the sequence (A4HSF7 as listed by the source) above
# Trypanothione reductase (Trypanosoma congolense, UniProt P13110), sequence (P13110 whole entry): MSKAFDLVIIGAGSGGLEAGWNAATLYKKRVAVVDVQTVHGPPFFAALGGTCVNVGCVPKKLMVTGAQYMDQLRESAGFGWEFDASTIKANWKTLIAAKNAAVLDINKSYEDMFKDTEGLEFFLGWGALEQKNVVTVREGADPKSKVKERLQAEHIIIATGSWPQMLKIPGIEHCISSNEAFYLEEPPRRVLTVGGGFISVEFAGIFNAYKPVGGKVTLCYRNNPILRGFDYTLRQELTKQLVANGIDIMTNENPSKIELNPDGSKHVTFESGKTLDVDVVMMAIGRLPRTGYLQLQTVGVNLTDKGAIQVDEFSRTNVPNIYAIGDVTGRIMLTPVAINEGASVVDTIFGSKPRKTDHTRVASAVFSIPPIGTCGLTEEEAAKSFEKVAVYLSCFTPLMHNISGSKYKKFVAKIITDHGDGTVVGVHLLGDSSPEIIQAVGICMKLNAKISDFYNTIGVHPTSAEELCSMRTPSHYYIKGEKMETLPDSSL
# Trypanothione reductase (Trypanosoma cruzi, UniProt P28593), sequence (P28593 whole entry): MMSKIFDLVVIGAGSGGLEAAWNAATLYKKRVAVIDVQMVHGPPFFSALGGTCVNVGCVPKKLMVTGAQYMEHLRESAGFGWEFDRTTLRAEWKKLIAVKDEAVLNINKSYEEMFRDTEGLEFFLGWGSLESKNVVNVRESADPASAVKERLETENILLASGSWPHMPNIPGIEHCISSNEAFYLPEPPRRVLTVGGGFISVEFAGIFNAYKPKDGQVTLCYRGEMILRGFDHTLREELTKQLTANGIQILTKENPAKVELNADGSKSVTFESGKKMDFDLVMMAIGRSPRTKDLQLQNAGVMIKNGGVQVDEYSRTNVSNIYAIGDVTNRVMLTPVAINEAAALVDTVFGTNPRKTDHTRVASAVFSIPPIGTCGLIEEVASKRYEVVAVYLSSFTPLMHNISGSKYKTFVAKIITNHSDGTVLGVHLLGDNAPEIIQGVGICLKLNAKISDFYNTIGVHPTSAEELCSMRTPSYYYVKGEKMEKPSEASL
# Trypanothione reductase (Trypanosoma brucei brucei, UniProt P39051), sequence (P39051 whole entry): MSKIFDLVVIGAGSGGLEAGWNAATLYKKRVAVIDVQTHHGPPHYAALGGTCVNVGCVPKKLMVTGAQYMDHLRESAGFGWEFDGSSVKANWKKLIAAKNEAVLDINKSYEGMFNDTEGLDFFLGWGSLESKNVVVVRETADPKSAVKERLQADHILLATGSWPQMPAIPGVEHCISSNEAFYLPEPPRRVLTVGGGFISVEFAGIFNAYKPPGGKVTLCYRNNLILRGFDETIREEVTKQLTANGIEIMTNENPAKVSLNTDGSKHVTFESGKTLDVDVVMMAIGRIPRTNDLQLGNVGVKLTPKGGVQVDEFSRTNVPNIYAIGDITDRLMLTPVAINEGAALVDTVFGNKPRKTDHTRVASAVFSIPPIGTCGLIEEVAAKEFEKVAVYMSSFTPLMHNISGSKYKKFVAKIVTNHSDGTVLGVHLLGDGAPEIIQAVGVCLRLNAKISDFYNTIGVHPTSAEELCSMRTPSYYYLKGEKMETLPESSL
structure (smiles),measurement,setting,value
C[n+]1nn(-c2ccc(-c3nc(CCc4ccc(-c5ccccc5)cc4)cs3)c(OCCN3CCNC3=O)c2)cc1CCCCN.O=C(O)C(F)(F)F.O=S(=O)([O-])C(F)(F)F,CC50 at 72 h,[1],> 75 µM
same,inhibition,[2],Active
same,inhibition,[3],Active
same,IC50,[4],3.6 µM
same,CC50 at 24 h,[5],> 75 µM
same,solubility thermodynamic at 24 h,[6],12.4 mg/mL
same,IC50,[7],5.2 µM
same,EC50,[8],11.6 µM
same,selectivity ratio,[9],> 6.5
same,Activity,[10],20%
same,inhibition,[11],Active
same,IC50,[12],9.2 µM
same,IC50,[13],4.9 µM
same,Ki,[14],1.2 µM
same,Activity,[15],50%
same,selectivity ratio,[16],> 8.6
same,Ki,[17],0.2 µM
same,inhibition,[18],Active
same,IC50,[19],10.3 µM
same,EC50,[20],8.7 µM
same,Activity,[21],15%
